From ChEMBL document CHEMBL1821653, “Alcohol-, diol-, and carbohydrate-substituted indenoisoquinolines as topoisomerase I inhibitors: investigating the relationships involving stereochemistry, hydrogen bonding, and biological activity” (2011)

How the values were obtained:
SN12C = experiment: Antiproliferative activity against human SN12C cells by SRB assay; format: functional
In short: (§1)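 NCI 60-cell-line human tumor panel. Compounds first screened at one dose of 10^-5 M. Selected compounds then tested at five concentrations from 10^-8 to 10^-4 M. GI50 is the concentration giving 50% growth inhibition. GI50 values outside the tested range are assigned 10^-8 M or 10^-4 M.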

SF-539 = experiment: Antiproliferative activity against human SF539 cells by SRB assay; format: functional; in short: as §1
OVCAR-3 = experiment: Antiproliferative activity against human OVCAR3 cells by SRB assay; format: functional; in short: as §1
HOP-62 = experiment: Antiproliferative activity against human HOP62 cells by SRB assay; format: functional; in short: as §1
DU-145 = experiment: Antiproliferative activity against human DU145 cells by SRB assay; format: functional; in short: as §1
UACC-62 = experiment: Antiproliferative activity against human UACC62 cells by SRB assay; format: functional; in short: as §1
HCT-116 = experiment: Antiproliferative activity against human HCT116 cells by SRB assay; format: functional; in short: as §1
[1] = molecular target: T1, DNA topoisomerase 1 (Homo sapiens) (UniProt P11387); experiment: Inhibition of recombinant human TOP1 mediated DNA cleavage after 20 mins by gel electrophoresis relative to camptothecin; design: concentration or dose not given beside the values
T1 sequence (whole entry): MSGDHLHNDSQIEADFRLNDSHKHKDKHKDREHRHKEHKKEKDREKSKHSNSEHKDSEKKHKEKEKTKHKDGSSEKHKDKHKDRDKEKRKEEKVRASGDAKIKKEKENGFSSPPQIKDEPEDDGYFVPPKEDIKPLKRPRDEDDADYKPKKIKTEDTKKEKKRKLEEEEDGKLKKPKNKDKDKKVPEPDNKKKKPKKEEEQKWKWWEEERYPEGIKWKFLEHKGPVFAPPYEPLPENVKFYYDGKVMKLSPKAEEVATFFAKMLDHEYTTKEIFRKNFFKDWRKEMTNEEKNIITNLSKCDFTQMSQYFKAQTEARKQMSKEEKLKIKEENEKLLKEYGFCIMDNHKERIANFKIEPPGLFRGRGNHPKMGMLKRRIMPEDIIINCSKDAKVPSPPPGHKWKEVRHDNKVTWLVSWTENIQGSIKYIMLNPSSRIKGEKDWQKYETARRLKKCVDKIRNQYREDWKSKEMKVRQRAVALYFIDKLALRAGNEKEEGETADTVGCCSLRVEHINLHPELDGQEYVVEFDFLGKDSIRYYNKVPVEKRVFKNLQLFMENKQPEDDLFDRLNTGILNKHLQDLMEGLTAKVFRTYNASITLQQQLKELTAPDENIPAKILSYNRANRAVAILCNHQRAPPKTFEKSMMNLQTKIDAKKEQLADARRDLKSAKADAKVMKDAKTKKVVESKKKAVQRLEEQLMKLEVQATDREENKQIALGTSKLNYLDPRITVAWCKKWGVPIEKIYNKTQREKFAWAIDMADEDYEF
In short: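 117-bp oligonucleotide containing Top1 cleavage sites, 3'-end labeled with [α-32P]-dGTP by Klenow fill-in. About 2 nM substrate incubated with recombinant Top1 and various compound concentrations for 20 min at 25 °C in 10 mM Tris-HCl pH 7.5, 50 mM KCl, 5 mM MgCl2, 0.1 mM EDTA, 15 μg/mL BSA. Stopped with 0.5% SDS, run on 20% denaturing PAGE, phosphorimaged.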

MCF7 = experiment: Antiproliferative activity against human MCF7 cells by SRB assay; format: functional; in short: as §1

Compound	GI50 (SN12C)	GI50 (SF-539)	GI50 (OVCAR-3)	GI50 (HOP-62)	GI50 (DU-145)	GI50 (UACC-62)	GI50 (HCT-116)	inhibition [1]	GI50 (MCF7)
O=C(CO)Cn1c2c(c3ccccc3c1=O)C(=O)c1ccccc1-2	81.3 µM	20 µM	5.23 µM	40.7 µM	17.8 µM	58.9 µM	30.9 µM	20%	32.3 µM
COc1cc2c3c(n(C[C@H](O)CO)c(=O)c2cc1OC)-c1ccccc1C3=O	0.501 µM	0.214 µM	0.287 µM	0.336 µM	0.419 µM	0.144 µM	0.23 µM	75%	0.097 µM
O=C1c2ccccc2-c2c1c1ccccc1c(=O)n2C[C@@H](O)CO	3.77 µM	5.72 µM	16.1 µM	3.79 µM	2.34 µM	4.36 µM	4.47 µM	50%	3.04 µM
O=C1c2ccccc2-c2c1c1ccc([N+](=O)[O-])cc1c(=O)n2C[C@H](O)CO	0.241 µM	0.157 µM	0.309 µM	0.089 µM	0.04 µM	0.098 µM	0.025 µM	> 95%	0.016 µM
CC[C@@]1(O)C(=O)OCc2c1cc1n(c2=O)Cc2cc3ccccc3nc2-1 [CAMPTOTHECIN]	–	–	–	–	–	–	–	–	0.01 µM
O=C1c2ccccc2-c2c1c1ccccc1c(=O)n2C[C@@H](O)[C@@H](O)[C@H](O)[C@H](O)CO	–	–	–	–	–	–	–	20%	–
O=C1c2ccccc2-c2c1c1ccc([N+](=O)[O-])cc1c(=O)n2C[C@H](O)[C@@H](O)[C@H](O)[C@H](O)CO	17.7 µM	2.61 µM	4.26 µM	7.35 µM	4.76 µM	2.98 µM	5.08 µM	> 95%	0.88 µM
COc1cc2c3c(n(CCCn4ccnc4)c(=O)c2cc1OC)-c1cc2c(cc1C3=O)OCO2 [INDIMITECAN]	–	–	–	–	–	–	–	> 95%	0.01 µM
O=C1c2ccccc2-c2c1c1ccccc1c(=O)n2C[C@H](O)[C@H](O)[C@H](O)CO	2.4 µM	2.14 µM	13.5 µM	2.95 µM	1.32 µM	3.23 µM	3.39 µM	0%	1.38 µM
NCC(O)Cn1c2c(c3ccccc3c1=O)C(=O)c1ccccc1-2 (racemic)	0.206 µM	0.344 µM	1.32 µM	0.276 µM	0.13 µM	0.318 µM	0.263 µM	50%	0.198 µM
COc1cc2c3c(n(C)c(=O)c2cc1OC)-c1cc2c(cc1C3=O)OCO2	68 µM	–	–	1.3 µM	37 µM	4.2 µM	35 µM	–	1.58 µM
O=C1c2ccccc2-c2c1c1ccccc1c(=O)n2C[C@H](O)[C@H](O)[C@H](O)[C@H](O)CO	3.39 µM	5.75 µM	13.8 µM	3.23 µM	3.31 µM	2.95 µM	4.17 µM	–	1.78 µM
C[C@H](O)Cn1c2c(c3ccccc3c1=O)C(=O)c1ccccc1-2	–	–	–	–	–	–	–	75%	–
O=C1c2ccccc2-c2c1c1ccccc1c(=O)n2C[C@H](O)[C@@H](O)[C@H](O)[C@H](O)CO	–	–	–	–	–	–	–	50%	–
CC(CO)n1c2c(c3ccccc3c1=O)C(=O)c1ccccc1-2 (racemic)	37.1 µM	14.4 µM	25.7 µM	17.6 µM	23.7 µM	11.7 µM	15.9 µM	20%	34.4 µM
O=C1c2ccccc2-c2c1c1ccccc1c(=O)n2C[C@H](O)[C@@H](O)[C@@H](O)[C@H](O)CO	–	–	–	–	–	–	–	20%	–
COc1cc2c3c(n(CCCN4CCOCC4)c(=O)c2cc1OC)-c1cc2c(cc1C3=O)OCO2 [INDOTECAN]	–	–	–	–	–	–	–	> 95%	0.37 µM
O=C1c2ccccc2-c2c1c1ccccc1c(=O)n2CC(O)CO (racemic)	2.95 µM	5.89 µM	18.6 µM	7.76 µM	2.88 µM	7.58 µM	4.36 µM	50%	3.55 µM
O=C1c2ccccc2-c2c1c1ccccc1c(=O)n2C[C@H](O)[C@@H](O)[C@H](O)CO	2.24 µM	7.94 µM	24 µM	3.23 µM	–	2.88 µM	3.39 µM	50%	1.74 µM
O=C1c2ccccc2-c2c1c1ccccc1c(=O)n2C[C@H](O)CO	6.92 µM	7.41 µM	14.5 µM	5.01 µM	5.75 µM	5.37 µM	–	75%	4.9 µM
O=C1c2ccccc2-c2c1c1ccccc1c(=O)n2C[C@@H](O)[C@H](O)[C@H](O)CO	20 µM	7.59 µM	> 100 µM	8.71 µM	16.6 µM	7.41 µM	–	50%	4.57 µM
CC(O)Cn1c2c(c3ccccc3c1=O)C(=O)c1ccccc1-2 (racemic)	3.98 µM	6.76 µM	16.2 µM	3.46 µM	4.36 µM	6.16 µM	5.75 µM	20%	3.8 µM
C[C@@H](O)Cn1c2c(c3ccccc3c1=O)C(=O)c1ccccc1-2	9.33 µM	6.31 µM	21.4 µM	3.39 µM	8.32 µM	10.2 µM	5.52 µM	75%	3.23 µM
COc1cc2c3c(n(CCCNCCO)c(=O)c2cc1OC)-c1cc2c(cc1C3=O)OCO2 [LMP-744]	–	0.04 µM	0.5 µM	–	–	–	–	> 95%	< 0.01 µM
C[C@@H](CO)n1c2c(c3ccccc3c1=O)C(=O)c1ccccc1-2	–	–	–	–	–	–	–	50%	–
O=C1c2ccccc2-c2c1c1ccccc1c(=O)n2C[C@@H](O)[C@@H](O)[C@H](O)CO	5.01 µM	11.2 µM	13.2 µM	6.46 µM	3.98 µM	6.31 µM	3.39 µM	75%	1.9 µM
C[C@H](CO)n1c2c(c3ccccc3c1=O)C(=O)c1ccccc1-2	–	–	–	–	–	–	–	20%	–
